pIC50: −log10 of the molar value. Values belong to the compound of their own block, whether it stands above or below them. Calls of active or inactive are those of the source. No cut-off for these calls is given here.
Experiments:
[1] = Prodrug activation in guinea pig serum assessed as HNO release at 100 uM at pH < 6 by electrochemical detection method; set-up: species or system Cavia porcellus
How it was run: (§1)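 NO electrode equilibrated at room temperature in buffer of the chosen pH containing 50 μM DTPA and 2% guinea pig serum. Compound added at 100 μM (0.1% DMSO) and maximum current recorded; triplicate additions. HNO measured indirectly after adding 1 mM ferricyanide to oxidize it to NO. Mean ± SD, n = 3.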

[2] = Prodrug conversion in guinea pig serum assessed as conversion of MbO2 to metMb at 50 uM by spectrophotometr; format: ADME, Cavia porcellus
How it was run: (§2)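 MbO2 (50 μM) exposed to compound at 37°C in pH 7.4 buffer (50 μM DTPA), with or without 2% guinea pig serum and with or without 1 mM GSH. Formation of metMb followed spectrally at 30-900 s intervals for 800 s to 6 h. MbO2 autoxidation monitored separately every 600 s over 12 h. n = 3.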

[3] = Drug metabolism of the compound in PBS buffer assessed as accumulation of DEA/NO at pH 10 by NMR spectroscopy; format: physicochemical
[4] = system: A549; assay: Cellular uptake in human A549 cells assessed as HNO/NO release at 10 uM by fluorescence asay; format: ADME, cell-based; conditions: a549, 10 µM
How it was run: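 A549 cells seeded at 60,000 per well and grown 4 h, then loaded with 10 μM DAF-FM diacetate in PBS for 75 min at 37°C and washed three times. Compound added at 10 μM final (prodrugs from DMSO stock, ionic NONOates from 10 mM NaOH stock). Fluorescence at 535 nm (excitation 485 nm) followed over time at 37°C. n = 2, six replicates per plate.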

[5] = system: HUVEC; assay: Cytotoxicity against human HUVEC cells up to 100 uM after 48 hrs by MTT assay; format: cell-based
How it was run: (§3)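 A549 cells in RPMI 1640 with 10% FBS, and HUVECs in endothelial growth medium, both at 37°C in 5% CO2. Seeded at 8,000-10,000 per well, grown overnight, then exposed to 0-200 μM for 48 h. MTT (10 μL of 2 mg/mL) added for 1 h at 37°C, formazan dissolved in DMSO and read at 550 nm. n = 3 for A549, n = 1 for HUVEC, each at least in triplicate.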

[6] = system: Rattus norvegicus; assay: Toxicity in Sprague-Dawley rat assessed as stomach ulcer at 1.38 mmol/kg, po after 6 hrs relative to aspirin; format: organism-based; conditions: in vivo
How it was run: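 Rats fasted 24 h with water allowed, then dosed orally at 1.38 mmol/kg in 1% methylcellulose vehicle; controls received vehicle. Killed by CO2 at 6 h. Stomachs examined under a magnifying glass and ulcers scored by number and size (1 mm = 1; 1-2 mm = 2; >2 mm = length in mm). Ulcer index = total ulcer length per stomach averaged over animals (n = 4).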

[7] = Drug metabolism of the compound in PBS buffer at pH 10 after 90 mins by NMR spectroscopy; format: physicochemical; conditions: pH 10, 1.5 h
[8] = Drug metabolism in guinea pig serum assessed as NONO-salicylate formation at 100 uM after 5 mins by HPLC analysis; format: ADME, cell-free, Cavia porcellus
How it was run: (§4)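 Compound added at 100 μM final to 0.1 M phosphate buffer, pH 7.4, with 50 μM DTPA and 2% guinea pig serum, preheated to 37°C. Reaction followed over time by reversed-phase C18 HPLC with a water/acetonitrile gradient containing 0.1% formic acid. Products identified by co-elution with authentic standards.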

[9] = system: A549; assay: Cytotoxicity against human A549 cells after 48 hrs by MTT assay; format: functional, cell-based; conditions: A549, 48 h; how it was run: as §3
[10] = system: Rattus norvegicus; assay: Antiinflammatory activity in po dosed Sprague-Dawley rat assessed as inhibition of carrageenan-induced paw edema administered 1 hr prior to carrageenan challenge measured after 3 hrs; format: functional; conditions: read-out: ID50 (the source's name)
How it was run: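 Rats 160-180 g (n = 3) given compound by gavage at 0.8 mmol/kg, suspended in 1% methyl cellulose in water; controls received vehicle. After 1 h, 100 μL of 1% carrageenan in 0.9% NaCl injected into the right hind paw. Paw volume read by plethysmometer at 0 and 3 h. ID50 taken from dose-response curves as the dose halving the control inflammatory response.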

[11] = Prodrug activation in guinea pig serum assessed as HNO release at 100 uM at pH > 6 by electrochemical detection method; set-up: species or system Cavia porcellus; how it was run: as §1
[12] = Half life of the compound at pH 7.4 in presence of guinea pig serum; format: physicochemical
[13] = Drug metabolism of the compound in PBS buffer assessed as salicylate formation at pH 10 by NMR spectroscopy; format: physicochemical
[14] = Half life of the compound at pH 7.4; format: physicochemical
[15] = Drug metabolism of the compound in PBS buffer assessed as aspirin formation at pH 10 by NMR spectroscopy; format: physicochemical
[16] = Drug metabolism of the compound in PBS buffer assessed as aspirin formation; format: physicochemical
[17] = Drug metabolism of the compound in PBS buffer assessed as accumulation of DEA/NO at pH 10 after 10 mins by NMR spectroscopy; format: physicochemical; conditions: pH 10, 10 min
[18] = Drug metabolism in guinea pig serum assessed as aspirin formation at 100 uM after 5 mins by HPLC analysis; format: ADME, cell-free, Cavia porcellus; how it was run: as §4
[19] = Prodrug conversion of the compound assessed as conversion of MbO2 to metMb at 250 uM by spectrophotometry; format: ADME; how it was run: as §2
[20] = Drug metabolism in guinea pig serum assessed as NONO-salicylate formation at 100 uM after 40 mins by HPLC analysis; format: ADME, cell-free, Cavia porcellus; how it was run: as §4
[21] = Half life of the compound; format: physicochemical
[22] = Cardioprotective effect in mouse cardiomyocytes assessed as increase in whole calcium transient at 500 uM by confocal laser scanning microscopy relative to control; format: functional, cell-based; conditions: Cardiomyocyte
How it was run: (§5)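 Ventricular myocytes from wild-type mice aged 2-4 months, anesthetized with ip pentobarbital 100 mg/kg, superfused with compound at 500 μM. Sarcomere shortening imaged under 0.5 Hz field stimulation and length tracked by real-time Fourier transform. Relaxation taken as time from peak shortening to 50% relaxation. Ca2+ transients read by confocal microscopy after fluo-4/AM loading (20 μM, 30 min). n = 12 cells.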

[23] = Drug metabolism of the compound in PBS buffer assessed as isopropanol formation at pH 10 by NMR spectroscopy; format: physicochemical
[24] = Drug metabolism of the compound in PBS buffer assessed as salicylate formation at pH 7.4; format: physicochemical
[25] = target: Glyceraldehyde-3-phosphate dehydrogenase (Homo sapiens) (UniProt P04406); assay: Inhibition of GAPDH in human A549 cells at 100 uM after 1 hr by fluorescence assay; format: cell-based
Chain of Glyceraldehyde-3-phosphate dehydrogenase (Homo sapiens) (P04406 2-335 limits assumed): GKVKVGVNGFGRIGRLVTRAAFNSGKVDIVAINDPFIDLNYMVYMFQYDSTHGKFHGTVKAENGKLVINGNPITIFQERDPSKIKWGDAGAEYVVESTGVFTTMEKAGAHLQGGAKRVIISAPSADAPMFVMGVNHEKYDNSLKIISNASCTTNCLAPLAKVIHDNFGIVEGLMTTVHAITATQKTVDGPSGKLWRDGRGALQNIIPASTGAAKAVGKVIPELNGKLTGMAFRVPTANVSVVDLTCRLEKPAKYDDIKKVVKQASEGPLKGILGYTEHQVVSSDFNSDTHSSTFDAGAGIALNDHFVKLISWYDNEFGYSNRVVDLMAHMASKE
How it was run: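 A549 cells seeded at 30,000 per well, grown overnight and treated with 100 μM for 1 h at 37°C. Cells lysed 20 min at 4°C in KAlert buffer. Lysate mixed with KAlert mastermix and GAPDH activity read as fluorescence at 570 nm (excitation 540 nm). Mean ± SD of triplicate; one-way ANOVA against control.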

[26] = Cardioprotective effect in mouse cardiomyocytes assessed as reduction in time required for half relaxation from peak shortening at 500 uM relative to control; format: functional, cell-based; set-up: scale not given: the % may be the effect or the level left; conditions: Cardiomyocyte; how it was run: as §5
[27] = Stability in mouse cardiomyocytes after 20 to 30 mins; format: ADME, cell-based; conditions: cardiomyocyte
[28] = target: T1, Prostaglandin G/H synthase 2 (Homo sapiens) (UniProt P35354); assay: Inhibition of COX-2 mediated PGE2 production in human A549 cells at 25 to 50 uM after 24 hrs by EIA; format: cell-based
T1 sequence (whole entry): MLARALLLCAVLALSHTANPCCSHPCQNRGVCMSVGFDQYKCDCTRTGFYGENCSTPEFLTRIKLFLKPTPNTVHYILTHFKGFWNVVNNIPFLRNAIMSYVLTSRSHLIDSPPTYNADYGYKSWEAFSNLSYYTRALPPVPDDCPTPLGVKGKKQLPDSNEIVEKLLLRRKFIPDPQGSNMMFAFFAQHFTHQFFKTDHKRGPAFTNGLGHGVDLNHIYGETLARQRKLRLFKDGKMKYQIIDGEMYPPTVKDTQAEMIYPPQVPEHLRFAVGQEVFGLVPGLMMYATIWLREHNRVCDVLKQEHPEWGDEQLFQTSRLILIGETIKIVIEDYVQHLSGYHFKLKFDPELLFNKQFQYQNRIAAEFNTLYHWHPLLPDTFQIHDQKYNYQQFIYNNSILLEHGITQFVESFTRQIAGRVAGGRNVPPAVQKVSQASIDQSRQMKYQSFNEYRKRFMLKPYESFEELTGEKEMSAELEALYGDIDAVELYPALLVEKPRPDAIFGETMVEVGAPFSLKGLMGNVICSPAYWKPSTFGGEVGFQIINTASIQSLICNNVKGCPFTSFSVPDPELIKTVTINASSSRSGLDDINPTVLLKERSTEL
How it was run: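 A549 cells seeded at 50,000 per well and grown 12 h, then treated with 25 or 50 μM (0.1% DMSO) for 24 h at 37°C. PGE2 in the supernatant measured by competitive AChE-tracer EIA: overnight incubation at 4°C, Ellman's reagent development, […]. Run in triplicate.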

[29] = Drug metabolism of the compound in PBS buffer assessed as formaldehyde formation at pH 10 by NMR spectroscopy; format: physicochemical
[30] = Drug metabolism of the compound in PBS buffer assessed as acetate formation at pH 10 by NMR spectroscopy; format: physicochemical
[31] = system: Serum; assay: Drug metabolism in fetal bovine serum by HPLC analysis; format: ADME, cell-free, Bos taurus; conditions: cattle
[32] = Cardioprotective effect in mouse cardiomyocytes assessed as myocyte contractility measured as sarcomere shortening at 500 uM relative to control; format: functional, cell-based; conditions: Cardiomyocyte; how it was run: as §5
[33] = Prodrug conversion in guinea pig serum assessed as conversion of MbO2 to metMb at 100 uM by spectrophotometry; format: ADME, Cavia porcellus; conditions: 50 or 250 µM, in the assay text read “at 50 or 250 uM” for “at 100 uM”; how it was run: as §2
[34] = Drug metabolism of the compound in guinea pig serum assessed as aspirin formation at 100 uM after 40 mins by HPLC analysis; format: ADME, cell-free, Cavia porcellus; how it was run: as §4

Compound: CCN(CC)/[N+]([O-])=N/OCOC(=O)c1ccccc1OC(C)=O
Drug metabolism [1]: Not Active
Drug metabolism [2]: Active
Drug metabolism [3]: Active
Drug uptake [4]: Active
Activity [5]: Non-toxic
UI [6]: 0
Drug metabolism [7]: Not Active
Drug metabolism [8]: Active
pIC50 [9]: 3.87
ED50 [10]: 169 mg/kg
Drug metabolism [11]: Not Active
half-life [12]: 13 min
Drug metabolism [13]: Active
half-life [14]: 36 h
Drug metabolism [15]: Active
Drug metabolism [16]: Active
Drug metabolism [17]: Active
Drug metabolism [18]: Active
Drug metabolism [19]: Active

Compound: CCN(CC)/[N+]([O-])=N/OCOC(=O)c1ccccc1O
Drug metabolism [20]: Not Active

Compound: CCN(CC)/[N+]([O-])=N/[O-].[Na+]
half-life [21]: 2.5 min

Compound: CC(=O)Oc1ccccc1C(=O)O [ASPIRIN]
ED50 [10]: 129 mg/kg

More lines, main results first:

half-life [21]: 5.7 min
Compound: CC(C)N[N+]([O-])=N[O-].[Na+]

Drug metabolism [1]: Not Active
Drug uptake [4]: Active
Drug metabolism [23]: Active
Drug metabolism [24]: Active
Drug metabolism [8]: Active
inhibition [25]: Active
Stability [27]: Stable
inhibition [28]: Active
Drug metabolism [11]: Active
Drug metabolism [29]: Active
Drug metabolism [30]: Active
half-life [12]: 18 min
Drug metabolism [13]: Active
half-life [14]: 7.5 h
Drug metabolism [31]: Active
Drug metabolism [18]: Active
Drug metabolism [19]: Active
Drug metabolism [33]: Active
Compound: CC(=O)Oc1ccccc1C(=O)OCO/N=[N+](\[O-])NC(C)C
Activity [22]: 24%
Activity [5]: Non-toxic
UI [6]: 3.3
pIC50 [9]: 4.05
Activity [26]: 17%
ED50 [10]: 121 mg/kg
Activity [32]: 201%

Drug metabolism [34]: Active
Compound: CC(C)N/[N+]([O-])=N/OCOC(=O)c1ccccc1O

— ChEMBL document CHEMBL2429753, “Synthesis and chemical and biological comparison of nitroxyl- and nitric oxide-releasing diazeniumdiolate-based aspirin derivatives” (J Med Chem, 2013)
